Measurements published in ChEMBL document CHEMBL5532673, “Design and Discovery of Novel NLRP3 Inhibitors and PET Imaging Radiotracers Based on a 1,2,3-Triazole-Bearing Scaffold” (J Med Chem, 2024).
Activity calls are given as the source filed them. No cut-off for these calls is given here.

Experiments:
[1] = target: T1, Interferon-inducible protein AIM2 (Mus musculus) (UniProt Q91VJ1); experiment: Inhibition of AIM2 inflammasome activation in LPS treated mouse J774.A1 cells assessed as inhibition of IL-1beta secretion at 3 uM pre-incubated for 1 hr followed by Poly (dA:dT) stimulation for 4 hrs by ELISA; format: cell-based; conditions: time 5.0 hrs
T1 sequence (whole entry): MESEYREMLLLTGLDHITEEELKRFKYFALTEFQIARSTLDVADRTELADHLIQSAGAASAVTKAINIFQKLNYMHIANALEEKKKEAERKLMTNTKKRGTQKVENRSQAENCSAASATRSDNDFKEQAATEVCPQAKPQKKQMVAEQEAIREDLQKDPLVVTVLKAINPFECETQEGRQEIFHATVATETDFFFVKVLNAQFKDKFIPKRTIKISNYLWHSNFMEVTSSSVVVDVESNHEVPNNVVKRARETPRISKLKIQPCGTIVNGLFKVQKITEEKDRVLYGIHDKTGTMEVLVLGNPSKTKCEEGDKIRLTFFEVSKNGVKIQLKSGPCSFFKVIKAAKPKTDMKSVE
Method in brief: (§1)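 J774A.1 cells at 1×10^5/well, plated overnight. Co-treated with LPS (1 µg/mL) and compound for 1 h. AIM2 triggered by poly(dA:dT) (4 µg/mL) transfected with Lipofectamine 2000 for 4 h. NLRC4 triggered by flagellin (1 µg/mL) delivered with a transfection kit for 6 h. Supernatant IL-1β read by mouse ELISA.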

[2] = target: T1, Interferon-inducible protein AIM2 (Mus musculus); experiment: Inhibition of AIM2 inflammasome activation in LPS treated mouse J774.A1 cells assessed as inhibition of IL-1beta secretion at 10 uM pre-incubated for 1 hr followed by Poly (dA:dT) stimulation for 4 hrs by ELISA; format: cell-based; conditions: time 5.0 hrs; method in brief: as §1
[3] = target: NLR family CARD domain-containing protein 4 (Mus musculus) (UniProt Q3UP24); experiment: Inhibition of NLRC4 inflammasome activation in LPS treated mouse J774.A1 cells assessed as inhibition of IL-1beta secretion at 3 uM pre-incubated for 1 hr followed by flagellin stimulation for 6 hrs by ELISA; format: cell-based; conditions: time 7.0 hrs; method in brief: as §1
[4] = target: NLR family CARD domain-containing protein 4 (Mus musculus) (UniProt Q3UP24); experiment: Inhibition of NLRC4 inflammasome activation in LPS treated mouse J774.A1 cells assessed as inhibition of IL-1beta secretion at 10 uM pre-incubated for 1 hr followed by flagellin stimulation for 6 hrs by ELISA; format: cell-based; conditions: time 7.0 hrs; method in brief: as §1
[5] = target: NACHT, LRR and PYD domains-containing protein 3 (Mus musculus) (UniProt Q8R4B8); experiment: Inhibition of NLRP3 inflammasome activation in LPS treated mouse J774.A1 cells assessed as inhibition of TNF-alpha secretion at <=3 uM followed by LPS addition measured after 4.5 hrs by ELISA; format: cell-based
[6] = target: NACHT, LRR and PYD domains-containing protein 3 (Mus musculus, UniProt Q8R4B8); experiment: Inhibition of NLRP3 inflammasome activation in LPS treated mouse J774.A1 cells assessed as inhibition of ATP-stimulated IL-1beta secretion pre-incubated for 30 mins followed by ATP addition measured after 30 mins by ELISA; format: cell-based
Method in brief: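 Murine J774A.1 macrophages seeded at 1×10^5 cells/well overnight, then primed with E. coli O111:B4 LPS (final 1 µg/mL) for 4.5 h. Compounds added for 30 min, then ATP (5 mM) for 30 min to activate NLRP3. IL-1β released into the supernatant quantified by mouse IL-1β ELISA.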

[7] = target: NACHT, LRR and PYD domains-containing protein 3 (Mus musculus) (UniProt Q8R4B8); experiment: Inhibition of NLRP3 inflammasome activation in LPS treated mouse J774.A1 cells assessed as inhibition of ATP-stimulated IL-1beta secretion at 0.1 to 1 uM pre-incubated for 30 mins followed by ATP addition measured after 30 mins by ELISA; format: cell-based; conditions: dose 0.1-1 µM, time 60.0 min
Method in brief: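 J774A.1 cells plated at 1 × 10^5 cells/well overnight, primed with E. coli 0111:B4 LPS (final 1 μg/mL) for 4.5 h. Compound added for 30 min, then ATP (5 mM) for 30 min to activate NLRP3. IL-1β in supernatant measured by mouse IL-1β ELISA.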

[8] = target: NACHT, LRR and PYD domains-containing protein 3 (Mus musculus) (UniProt Q8R4B8); experiment: Inhibition of NLRP3 inflammasome activation in LPS treated mouse J774.A1 cells assessed as inhibition of nigericin-stimulated IL-1beta secretion at 0.1 to 1 uM pre-incubated for 30 mins followed by nigericin addition measured after 30 mins by ELISA; format: cell-based; conditions: dose 0.1-1 µM, time 60.0 min
[9] = target: NACHT, LRR and PYD domains-containing protein 3 (Mus musculus) (UniProt Q8R4B8); experiment: Inhibition of NLRP3 inflammasome activation in LPS treated mouse J774.A1 cells assessed as inhibition of TNF-alpha secretion at 0.1 to 10 uM followed by LPS addition measured after 4.5 hrs by ELISA; format: cell-based; conditions: dose 0.1-10 µM
[10] = target: NACHT, LRR and PYD domains-containing protein 3 (Mus musculus) (UniProt Q8R4B8); experiment: Binding affinity to NLRP3 in wild type C57BL/6 mouse brain incubated for 20 mins by autoradiography; format: tissue-based; conditions: tested as the 11C-labelled form
Method in brief: (§2)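 Frozen mouse brain sections preincubated in 50 mM Tris-HCl pH 7.4 for 30 min at ambient temperature, then incubated 20 min at ambient temperature with [11C]8 (5 mCi/L, ~1 nM). For blocking, unlabeled ligand (10 μM) added to the incubation solution beforehand (n = 4). Sections washed in Tris-HCl (3 × 5 min), dried, exposed to imaging plates 120 min; ROI signal given as DLU/mm2.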

[11] = target: NACHT, LRR and PYD domains-containing protein 3 (Mus musculus) (UniProt Q8R4B8); experiment: Binding affinity to NLRP3 in wild type C57BL/6 mouse brain incubated for 20 mins in presence of compound 8 by autoradiography; format: tissue-based; conditions: tested as the 11C-labelled form; method in brief: as §2
[12] = target: NACHT, LRR and PYD domains-containing protein 3 (Mus musculus) (UniProt Q8R4B8); experiment: Binding affinity to NLRP3 in wild type C57BL/6 mouse brain incubated for 20 mins in presence of compound MCC950 by autoradiography; format: tissue-based; conditions: tested as the 11C-labelled form; method in brief: as §2
[13] = target: NACHT, LRR and PYD domains-containing protein 3 (Mus musculus) (UniProt Q8R4B8); experiment: Binding affinity to NLRP3 in C57BL/6 mouse brain expressing nIrp3-/- incubated for 20 mins by autoradiography; format: tissue-based; conditions: tested as the 11C-labelled form; method in brief: as §2
[14] = Drug uptake in monkey brain assessed as standardized uptake value at iv administration by PET/MR imaging analysis; format: ADME, organism-based, Macaca mulatta; conditions: rhesus monkey, in vivo
Method in brief: (§3)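 Single rhesus macaque (n=1). Radiotracer 5.20 mCi given i.v. through an antecubital catheter. Dynamic PET/MR acquired on a 3T scanner with a BrainPET insert, 3D-OSEM reconstruction, registration to the INIA19/NeuroMaps atlas. Regional activity expressed as SUV, with an arterial line for plasma metabolite analysis.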

[15] = Drug uptake in monkey cerebellum at iv administration by PET/MR imaging analysis; format: ADME, organism-based, Macaca mulatta; conditions: rhesus monkey, in vivo; method in brief: as §3
[16] = Drug uptake in monkey hippocampus at iv administration by PET/MR imaging analysis; format: ADME, organism-based, Macaca mulatta; conditions: rhesus monkey, in vivo; method in brief: as §3
[17] = Drug uptake in monkey insula at iv administration by PET/MR imaging analysis; format: ADME, organism-based, Macaca mulatta; conditions: rhesus monkey, in vivo; method in brief: as §3
[18] = Drug uptake in monkey putamen at iv administration by PET/MR imaging analysis; format: ADME, organism-based, Macaca mulatta; conditions: rhesus monkey, in vivo; method in brief: as §3
[19] = Drug uptake in monkey thalamus at iv administration by PET/MR imaging analysis; format: ADME, organism-based, Macaca mulatta; conditions: rhesus monkey, in vivo; method in brief: as §3

Chain of NACHT, LRR and PYD domains-containing protein 3 (Mus musculus) (Q8R4B8 whole entry, the tested form may be a part): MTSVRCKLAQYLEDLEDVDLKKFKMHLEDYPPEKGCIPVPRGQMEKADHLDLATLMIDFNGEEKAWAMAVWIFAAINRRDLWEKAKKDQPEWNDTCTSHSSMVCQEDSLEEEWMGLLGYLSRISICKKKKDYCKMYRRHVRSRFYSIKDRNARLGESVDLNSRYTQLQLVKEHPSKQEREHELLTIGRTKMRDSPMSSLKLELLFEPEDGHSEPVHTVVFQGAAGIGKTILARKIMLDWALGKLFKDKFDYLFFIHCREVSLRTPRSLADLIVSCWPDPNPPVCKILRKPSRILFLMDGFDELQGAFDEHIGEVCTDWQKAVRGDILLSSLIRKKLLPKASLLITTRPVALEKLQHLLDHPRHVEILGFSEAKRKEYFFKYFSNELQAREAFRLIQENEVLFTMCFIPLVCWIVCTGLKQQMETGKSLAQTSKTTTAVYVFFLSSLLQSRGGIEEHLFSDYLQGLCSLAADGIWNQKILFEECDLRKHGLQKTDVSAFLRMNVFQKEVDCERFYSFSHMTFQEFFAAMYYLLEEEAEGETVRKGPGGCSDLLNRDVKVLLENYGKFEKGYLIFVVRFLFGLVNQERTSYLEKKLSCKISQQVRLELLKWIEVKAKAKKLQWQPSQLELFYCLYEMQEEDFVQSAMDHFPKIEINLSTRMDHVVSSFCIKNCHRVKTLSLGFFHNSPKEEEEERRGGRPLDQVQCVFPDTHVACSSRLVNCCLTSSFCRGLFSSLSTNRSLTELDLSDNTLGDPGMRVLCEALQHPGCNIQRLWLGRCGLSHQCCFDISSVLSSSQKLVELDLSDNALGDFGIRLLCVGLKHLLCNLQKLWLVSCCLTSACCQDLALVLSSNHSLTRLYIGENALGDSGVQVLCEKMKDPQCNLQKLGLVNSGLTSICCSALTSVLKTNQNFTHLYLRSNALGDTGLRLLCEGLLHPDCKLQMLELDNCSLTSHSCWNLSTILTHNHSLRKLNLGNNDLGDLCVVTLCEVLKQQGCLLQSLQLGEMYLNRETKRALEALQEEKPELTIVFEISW
Chain of NACHT, LRR and PYD domains-containing protein 3 (Q8R4B8 whole entry, the tested form may be a part): as above
Chain of NLR family CARD domain-containing protein 4 (Mus musculus) (Q3UP24 whole entry, the tested form may be a part): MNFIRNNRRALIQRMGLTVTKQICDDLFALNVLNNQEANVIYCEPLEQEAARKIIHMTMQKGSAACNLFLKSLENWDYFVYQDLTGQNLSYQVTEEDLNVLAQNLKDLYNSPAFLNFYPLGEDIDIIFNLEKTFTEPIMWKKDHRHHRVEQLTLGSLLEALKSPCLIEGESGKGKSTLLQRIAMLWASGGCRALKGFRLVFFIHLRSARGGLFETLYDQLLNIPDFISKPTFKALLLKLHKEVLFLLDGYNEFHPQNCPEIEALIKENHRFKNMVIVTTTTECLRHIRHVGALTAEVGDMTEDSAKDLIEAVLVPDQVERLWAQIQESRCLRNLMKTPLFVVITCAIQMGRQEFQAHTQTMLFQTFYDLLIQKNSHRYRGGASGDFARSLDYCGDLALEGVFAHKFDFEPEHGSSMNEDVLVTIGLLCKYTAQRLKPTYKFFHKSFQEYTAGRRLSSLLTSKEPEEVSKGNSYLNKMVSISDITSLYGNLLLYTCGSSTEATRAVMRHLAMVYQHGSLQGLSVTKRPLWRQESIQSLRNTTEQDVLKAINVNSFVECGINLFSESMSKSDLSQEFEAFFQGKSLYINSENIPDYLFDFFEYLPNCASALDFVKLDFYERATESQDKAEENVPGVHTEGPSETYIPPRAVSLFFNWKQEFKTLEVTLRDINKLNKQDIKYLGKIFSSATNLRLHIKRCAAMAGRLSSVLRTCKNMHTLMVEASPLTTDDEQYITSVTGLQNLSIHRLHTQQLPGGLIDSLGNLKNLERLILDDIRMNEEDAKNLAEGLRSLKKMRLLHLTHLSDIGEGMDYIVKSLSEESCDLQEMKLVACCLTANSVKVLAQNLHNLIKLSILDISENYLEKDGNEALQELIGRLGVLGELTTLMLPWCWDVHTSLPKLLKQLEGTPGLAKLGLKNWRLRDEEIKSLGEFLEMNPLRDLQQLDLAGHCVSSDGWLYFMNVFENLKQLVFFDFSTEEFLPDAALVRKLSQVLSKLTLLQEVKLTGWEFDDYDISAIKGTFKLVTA

SMILES	IC50 ([6]; read-out: IC50) [nM]	also measured
CCCOc1ccc(Cl)cc1Cn1cc(-c2ccccc2)nn1		inhibition [1]: Active; inhibition [2]: Active; inhibition [3]: Active; inhibition [4]: Active; inhibition [5]: inactive
COC(=O)c1ccc(-c2cn(Cc3cc(Cl)ccc3OC)nn2)c(C)c1	2030	
CCCOc1ccc(Cl)cc1Cn1cc(-c2ccc(C(=O)O)cc2)nn1	12000	
COC(=O)c1ccc(-c2cn(Cc3cc(Cl)ccc3O)nn2)cc1	3130	
CCCOc1ccc(Cl)cc1Cn1cc(-c2ccc(S(N)(=O)=O)cc2)nn1	1510	
COC(=O)c1ccc(-c2cn(Cc3ccccc3OC)nn2)cc1	3720	
CCCOc1ccc(Cl)cc1Cn1cc(-c2ccc(C(F)(F)F)cc2)nn1	12800	
CCCOc1ccc(Cl)cc1Cn1cc(-c2ccc(C(=O)OC)cc2)nn1	1210	
COc1ccc(Cl)cc1Cn1cc(-c2ccc(C(=O)N3CCC3)cc2)nn1	1430	
CCCOc1ccc(Cl)cc1Cn1cc(-c2ccc(C)cc2)nn1	8360	
COC(=O)c1ccc(-c2cn(Cc3cc(Cl)ccc3OC)nn2)cc1		inhibition [2]: inactive; inhibition [4]: inactive; inhibition [7]: Active; inhibition [8]: Active; inhibition [9]: inactive; Activity [10]: Active; Activity [11]: Active; Activity [12]: Active; Activity [13]: Active
COC(=O)c1cccc(-c2cn(Cc3cc(Cl)ccc3OC)nn2)c1	1610	
COC(=O)c1ccc(-c2cn(Cc3cc(Cl)ccc3O[11CH3])nn2)cc1		SUV [14]: > 3; Drug uptake [15]: Active; Drug uptake [16]: Active; Drug uptake [17]: Active; Drug uptake [18]: Active; Drug uptake [19]: Active
COC(=O)c1ccc(-c2cn(Cc3cc(Cl)ccc3C(F)(F)F)nn2)cc1		IC50 ([6]; j774.a1): Not Active
COC(=O)c1ccc(-c2cn(Cc3cccc(Cl)c3)nn2)cc1	2160	
COc1ccc(Cl)cc1Cn1cc(-c2ccc(C(=O)O)cc2)nn1	14000	
CNC(=O)c1ccc(-c2cn(Cc3cc(Cl)ccc3OC)nn2)cc1	4210	
COC(=O)c1ccc(-c2cn(Cc3cc(F)ccc3OC)nn2)cc1	1500	
CCCOc1ccc(Cl)cc1Cn1cc(-c2ccc(F)cc2)nn1	4280	
COc1ccc(-c2cn(Cc3cc(Cl)ccc3OC)nn2)cc1	1310	
COC(=O)c1ccc(-c2cn(Cc3cc(F)cc(F)c3OC)nn2)cc1		IC50 ([6]; j774.a1): Not Active
COC(=O)c1ccc(-c2cn(Cc3cc(Cl)ccc3OC)nn2)c(F)c1	1620	
COC(=O)c1ccc(-c2cn(Cc3cc(Cl)cc(OC)c3)nn2)cc1	510	
COC(=O)c1ccc(-c2cn(Cc3cc(Cl)ccc3OC)nn2)nc1	2310	
COC(=O)c1ccc(-c2cn(Cc3cc(F)c(F)cc3OC)nn2)cc1	2470	
COC(=O)c1ccc(-c2cn(Cc3cc(C(F)(F)F)ccc3OC)nn2)cc1	810	
COC(=O)c1ccc(-c2cn(Cc3cc(Br)ccc3OC)nn2)cc1	1070	
COC(=O)c1ccc(-c2cn(Cc3ccccc3OC(F)F)nn2)cc1	8060	
COC(=O)c1ccc(-c2cn(Cc3ccccc3)nn2)cc1		IC50 ([6]; j774.a1): Not Active
COC(=O)c1ccc(-c2cn(Cc3c(OC)ccc(F)c3F)nn2)cc1	2860	
